Experimental data as given in ChEMBL document CHEMBL3120116, “Toward synthesis of third-generation spin-labeled podophyllotoxin derivatives using isocyanide multicomponent reactions” (Eur J Med Chem, 2014).

Tests used:
Format in all cases: functional, cell-based
[1] = Cytotoxicity against human KBVIN cells after 72 hrs by SRB assay
Outline: (§1)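 Cells seeded at 3–5 × 10^3 per well in RPMI-1640 with 10% FBS containing graded sample concentrations, exposed 72 h. Attached cells fixed with cold 50% trichloroacetic acid 30 min, stained with 0.04% SRB 30 min, bound dye dissolved in 10 mM Tris-base, absorbance read at 515 nm. Triplicate experiments; IC50 reported. KBvin is a vincristine-selected MDR KB subline.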

DU-145 = assay: Cytotoxicity against human DU145 cells after 72 hrs by SRB assay; outline: as §1
A549 = assay: Cytotoxicity against human A549 cells after 72 hrs by SRB assay; outline: as §1
KB = assay: Cytotoxicity against human KB cells after 72 hrs by SRB assay; outline: as §1

Compound | IC50 ([1]; kbvin) [µM] | IC50 (DU-145) [µM] | IC50 (A549) [µM] | IC50 (KB) [µM] | IC50 ([1]; Homo sapiens, KBVIN, 72 h) [µM]
CCCN(C(=O)C1=CC(C)(C)N([O])C1(C)C)C(C(=O)N[C@@H]1c2cc3c(cc2[C@@H](c2cc(OC)c(OC)c(OC)c2)[C@H]2C(=O)OC[C@@H]21)OCO3)c1ccc(OC)cc1 (some centres undefined) | > 20 | > 20 | > 20 | > 20 | 
CCCN(C(=O)C1=CC(C)(C)N([O])C1(C)C)C1(C(=O)N[C@@H]2c3cc4c(cc3[C@@H](c3cc(OC)c(OC)c(OC)c3)[C@H]3C(=O)OC[C@@H]32)OCO4)CCCCC1 | > 20 | > 20 | > 20 | > 20 | 
CCCC(C(=O)N[C@@H]1c2cc3c(cc2[C@@H](c2cc(OC)c(OC)c(OC)c2)[C@H]2C(=O)OC[C@@H]21)OCO3)N(C(=O)C1=CC(C)(C)N([O])C1(C)C)C(C)(C)C (some centres undefined) | > 20 | > 20 | > 20 | > 20 | 
CCCC(C(=O)N[C@@H]1c2cc3c(cc2[C@@H](c2cc(OC)c(OC)c(OC)c2)[C@H]2C(=O)OC[C@@H]21)OCO3)N(CCC)C(=O)C1=CC(C)(C)N([O])C(C)(C)C1 (some centres undefined) | > 20 | > 20 | > 20 | > 20 | 
CCCC(C(=O)N[C@@H]1c2cc3c(cc2[C@@H](c2cc(OC)c(OC)c(OC)c2)[C@H]2C(=O)OC[C@@H]21)OCO3)N(CCC)C(=O)C1CC(C)(C)N([O])C(C)(C)C1 (some centres undefined) | > 20 | > 20 | > 20 | > 20 | 
COc1cc([C@@H]2c3cc4c(cc3[C@@H](NC(=O)C(C)(C)OC(=O)C3=CC(C)(C)N([O])C3(C)C)[C@H]3COC(=O)[C@H]23)OCO4)cc(OC)c1OC | 2.55 | 2.39 | 2.38 | 2.32 | 
COc1cc([C@@H]2c3cc4c(cc3[C@@H](NC(=O)C(OC(=O)C3=CC(C)(C)N([O])C3(C)C)c3ccccc3)[C@H]3COC(=O)[C@H]23)OCO4)cc(OC)c1OC (some centres undefined) | > 20 | > 20 | > 20 | > 20 | 
CCCC(OC(=O)C1=CC(C)(C)N([O])C1(C)C)C(=O)N[C@@H]1c2cc3c(cc2[C@@H](c2cc(OC)c(OC)c(OC)c2)[C@H]2C(=O)OC[C@@H]21)OCO3 (some centres undefined) | 8.88 | 7.07 | 8.86 | 7.12 | 
COc1cc([C@@H]2c3cc4c(cc3[C@@H](NC(=O)C3(OC(=O)C5=CC(C)(C)N([O])C5(C)C)CCCCC3)[C@H]3COC(=O)[C@H]23)OCO4)cc(OC)c1OC | 13.7 | 8.74 | 9.52 | 9.24 | 
COc1ccc(C(OC(=O)C2=CC(C)(C)N([O])C2(C)C)C(=O)N[C@@H]2c3cc4c(cc3[C@@H](c3cc(OC)c(OC)c(OC)c3)[C@H]3C(=O)OC[C@@H]32)OCO4)cc1 (some centres undefined) | 0.73 | 0.63 | 0.75 | 0.6 | 
COc1cc([C@@H]2c3cc4c(cc3[C@@H](NC(=O)C(Cc3ccccc3)OC(=O)C3=CC(C)(C)N([O])C3(C)C)[C@H]3COC(=O)[C@H]23)OCO4)cc(OC)c1OC (some centres undefined) | 7.71 | 6.82 | 7.68 | 6.53 | 
COc1cc([C@@H]2c3cc4c(cc3[C@@H](NC(=O)C(OC(=O)C3=CC(C)(C)N([O])C3(C)C)c3ccco3)[C@H]3COC(=O)[C@H]23)OCO4)cc(OC)c1OC (some centres undefined) | 7.35 | 6.55 | 7.38 | 7.12 | 
COc1cc([C@@H]2c3cc4c(cc3[C@@H](NC(=O)C(OC(=O)C3=CC(C)(C)N([O])C3(C)C)c3ccc5c(c3)OCO5)[C@H]3COC(=O)[C@H]23)OCO4)cc(OC)c1OC (some centres undefined) | 2.03 | 1.37 | 1.46 | 1.12 | 
CCCC(OC(=O)C1CC(C)(C)N([O])C(C)(C)C1)C(=O)N[C@@H]1c2cc3c(cc2[C@@H](c2cc(OC)c(OC)c(OC)c2)[C@H]2C(=O)OC[C@@H]21)OCO3 (some centres undefined) | 7.96 | 7.13 | 8.82 | 6.58 | 
CCCC(OC(=O)C1=CC(C)(C)N([O])C(C)(C)C1)C(=O)N[C@@H]1c2cc3c(cc2[C@@H](c2cc(OC)c(OC)c(OC)c2)[C@H]2C(=O)OC[C@@H]21)OCO3 (some centres undefined) | 8.35 | 7.27 | 9.05 | 6.88 | 
CCCC(C(=O)N[C@@H]1c2cc3c(cc2[C@@H](c2cc(OC)c(OC)c(OC)c2)[C@H]2C(=O)OC[C@@H]21)OCO3)N(C(=O)C1=CC(C)(C)N([O])C1(C)C)C1CCCCC1 (some centres undefined) | 8.83 | 11 | 8.98 | 9.35 | 
CCCC(C(=O)N[C@@H]1c2cc3c(cc2[C@@H](c2cc(OC)c(OC)c(OC)c2)[C@H]2C(=O)OC[C@@H]21)OCO3)N(C(=O)C1=CC(C)(C)N([O])C1(C)C)c1ccccc1 (some centres undefined) | 7.47 | 9.78 | 8.4 | 8.49 | 
COc1cc([C@@H]2c3cc4c(cc3[C@@H](NC(=O)C(c3ccccc3)N(C(=O)C3CC(C)(C)N([O])C(C)(C)C3)c3ccccc3)[C@H]3COC(=O)[C@H]23)OCO4)cc(OC)c1OC (some centres undefined) | 6.45 | 6.08 | 6.1 | 5.94 | 
CCCN(C(=O)C1=CC(C)(C)N([O])C1(C)C)C(C)(C)C(=O)N[C@@H]1c2cc3c(cc2[C@@H](c2cc(OC)c(OC)c(OC)c2)[C@H]2C(=O)OC[C@@H]21)OCO3 | > 20 | > 20 | > 20 | > 20 | 
CCCN(C(=O)C1=CC(C)(C)N([O])C(C)(C)C1)C(C)(C)C(=O)N[C@@H]1c2cc3c(cc2[C@@H](c2cc(OC)c(OC)c(OC)c2)[C@H]2C(=O)OC[C@@H]21)OCO3 | > 20 | > 20 | > 20 | > 20 | 
CCCC(C(=O)N[C@@H]1c2cc3c(cc2[C@@H](c2cc(OC)c(OC)c(OC)c2)[C@H]2C(=O)OC[C@@H]21)OCO3)N(CCC)C(=O)C1=CC(C)(C)N([O])C1(C)C (some centres undefined) | > 20 | > 20 | > 20 | > 20 | 
CCCN(C(=O)C1=CC(C)(C)N([O])C1(C)C)C(C(=O)N[C@@H]1c2cc3c(cc2[C@@H](c2cc(OC)c(OC)c(OC)c2)[C@H]2C(=O)OC[C@@H]21)OCO3)c1ccccc1 (some centres undefined) | > 20 | > 20 | > 20 | > 20 | 
COc1cc([C@@H]2c3cc4c(cc3[C@@H](O[C@@H]3O[C@@H]5CO[C@@H](C)O[C@H]5[C@H](O)[C@H]3O)[C@H]3COC(=O)[C@H]23)OCO4)cc(OC)c1O [ETOPOSIDE] |  |  |  |  | > 20
